# Test results taken from publication PMC7396962 (Xenobiotica; the fate of foreign compounds in biological …, 2020).
# Key:
# UGT1A1 [1] = target: T1, UGT1A1 (Homo sapiens, UniProt P22309); assay: Glucuronidation of CA by recombinant UGT1A1; type: in vitro ADME; details: formation of the glucuronide from CA
# T1 sequence (P22309 26-533): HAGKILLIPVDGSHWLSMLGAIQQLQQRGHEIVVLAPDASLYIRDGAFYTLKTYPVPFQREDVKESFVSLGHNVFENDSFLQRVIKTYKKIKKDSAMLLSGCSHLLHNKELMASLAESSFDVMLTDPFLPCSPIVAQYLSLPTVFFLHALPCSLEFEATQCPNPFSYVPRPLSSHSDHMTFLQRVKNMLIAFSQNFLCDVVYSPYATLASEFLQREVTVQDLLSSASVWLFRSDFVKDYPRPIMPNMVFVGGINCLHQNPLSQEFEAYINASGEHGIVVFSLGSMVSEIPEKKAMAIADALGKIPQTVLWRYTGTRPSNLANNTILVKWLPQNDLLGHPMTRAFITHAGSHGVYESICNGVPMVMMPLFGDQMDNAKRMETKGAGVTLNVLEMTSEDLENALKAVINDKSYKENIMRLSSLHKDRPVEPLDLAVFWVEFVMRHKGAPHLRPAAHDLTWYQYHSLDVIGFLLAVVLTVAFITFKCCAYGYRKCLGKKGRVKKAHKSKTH
# UGT1A8 = target: T2, UGT1A8 (Homo sapiens, UniProt Q9HAW9); assay: Glucuronidation of CA by recombinant UGT1A8; type: in vitro ADME; details: formation of the glucuronide from CA
# T2 sequence (Q9HAW9 26-530): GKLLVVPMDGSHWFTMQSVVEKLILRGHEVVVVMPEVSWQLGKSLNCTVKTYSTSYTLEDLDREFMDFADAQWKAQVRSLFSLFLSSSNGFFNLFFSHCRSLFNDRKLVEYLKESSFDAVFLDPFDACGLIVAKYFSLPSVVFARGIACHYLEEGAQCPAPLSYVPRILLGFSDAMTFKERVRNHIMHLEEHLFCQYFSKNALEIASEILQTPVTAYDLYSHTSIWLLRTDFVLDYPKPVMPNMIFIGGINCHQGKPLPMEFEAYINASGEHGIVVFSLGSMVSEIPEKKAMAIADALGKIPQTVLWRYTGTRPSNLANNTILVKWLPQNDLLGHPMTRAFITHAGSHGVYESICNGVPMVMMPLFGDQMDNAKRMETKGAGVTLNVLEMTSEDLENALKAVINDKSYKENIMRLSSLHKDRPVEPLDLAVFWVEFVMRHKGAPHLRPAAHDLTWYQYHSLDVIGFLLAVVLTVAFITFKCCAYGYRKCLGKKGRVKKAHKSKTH
# UGT1A9 [2] = target: T3, UGT1A9 (Homo sapiens, UniProt O60656); assay: Glucuronidation of CA by recombinant UGT1A9; type: in vitro ADME; details: formation of the glucuronide from CA
# T3 sequence (O60656 26-530): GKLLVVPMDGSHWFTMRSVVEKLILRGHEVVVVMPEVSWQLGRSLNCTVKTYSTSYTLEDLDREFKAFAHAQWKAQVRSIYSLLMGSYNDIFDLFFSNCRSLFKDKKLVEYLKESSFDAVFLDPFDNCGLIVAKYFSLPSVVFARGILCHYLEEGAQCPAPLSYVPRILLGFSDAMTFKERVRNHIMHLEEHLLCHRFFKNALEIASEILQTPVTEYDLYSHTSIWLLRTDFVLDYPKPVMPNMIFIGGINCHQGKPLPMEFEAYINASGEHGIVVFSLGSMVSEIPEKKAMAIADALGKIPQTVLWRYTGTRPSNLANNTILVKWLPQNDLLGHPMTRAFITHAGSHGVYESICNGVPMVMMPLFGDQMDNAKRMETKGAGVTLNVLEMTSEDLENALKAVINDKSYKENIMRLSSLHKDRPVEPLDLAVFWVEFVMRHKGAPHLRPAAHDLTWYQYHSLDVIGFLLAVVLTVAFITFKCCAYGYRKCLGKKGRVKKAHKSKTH
# [3] = test system: expressed human CYP enzymes; assay: Reaction phenotyping with twelve expressed CYP enzymes; type: in vitro ADME
# In short: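 Twelve expressed human CYPs (1–1.2 mg/mL) with test compound 0.16–80 μM, NADPH 1 mM and MgCl2 in 50 mM Tris-HCl pH 7.4, 37 °C, 60 min. Controls lacked NADPH. Acetonitrile quench, then UHPLC-UV/Q-TOF MS. Formation rates given as pmol/min/mg protein. Kinetics fitted after Eadie–Hofstee inspection; CLint = Vmax/Km; triplicate.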
# [4] = test system: recombinant human UGT isoforms; assay: Reaction phenotyping with twelve recombinant UGT isoforms; type: in vitro ADME
# UGT1A1 [5] = target: T1, UGT1A1; type: in vitro ADME; details: panel of HLMs (n = 9), substrate 10 μM, p = 0.049
# UGT1A9 [6] = target: T3, UGT1A9; type: in vitro ADME; details: panel of HLMs (n = 9), substrate 10 μM, p = 0.015
# In short: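 Test compound (10 μM) glucuronidated in each of nine individual human liver microsomes (1 mg/mL) with UDPGA and alamethicin, pH 7.4, 37 °C for 60 min. Rates regressed linearly against each donor's propofol O-glucuronidation activity; correlation coefficient r reported, p < 0.05 significant.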
# [7] = test system: severe acute respiratory syndrome coronavirus papain-like protease; details: read-out: inhibitory effects on severe acute respiratory syndrome coronavirus papain-like protease; cited from earlier work
# human carboxylesterase 2 = details: ref Li et al., 2015, cited from earlier work
# [8] = test system: Hep3B hepatocellular carcinoma cell line; details: cited from earlier work
smiles,measurement,setting,value
"CC(C)=CCC/C(C)=C/Cc1cc(-c2coc3cc(O)ccc3c2=O)ccc1O [CA, Corylifol A]",CLint,UGT1A1 [1],284.07 µL/min/mg
same,CLint,UGT1A8,135.59 µL/min/mg
same,CLint,UGT1A9 [2],191.94 µL/min/mg
same,metabolism of CA,"[3]; CYP1A2, 1B1, 2A6, 2B6, 2E1, 3A4 and 3A5",cannot metabolize CA at all
same,CLint values (phase I metabolic activities),"[3]; range over CYP1A1, 2C8 and 2C19",13.01 to 49.36 µL/min/mg
same,catalytic activity to CA-glucuronidation,"[4]; UGT1A1, 1A7, 1A8 and 1A9",strong catalytic activity
same,catalytic activity to CA-glucuronidation,"[4]; UGT1A3, 1A4, 2B4 and 2B7",weak catalytic activity
same,correlation (r) between CA-7-O-glucuronidation and β-estradiol-3-O-glucuronidation,UGT1A1 [5],0.668
same,correlation (r) between CA-7-O-glucuronidation and propofol-O-glucuronidation,UGT1A9 [6],0.771
same,IC50,[7],32300 ± 3200 nM
same,IC50,"human carboxylesterase 2; read-out: IC50, human carboxylesterase 2",620 nM
same,Ki,"human carboxylesterase 2; read-out: Ki, human carboxylesterase 2",870 nM
same,"IC50, cytotoxic activity",[8],13.5 µg/mL
